For test [1], the species on record is Homo sapiens. In words: Selectivity for human recombinant kappa opioid receptor over human recombinant delta opioid receptor.
The target in test [2] is T1, Kappa-type opioid receptor (Homo sapiens, UniProt P41145). Nature of the test: Agonist activity at human recombinant kappa opioid receptor expressed in CHO cells by [35S]GTPgammaS binding assay relative to (-)-U50,488. Type of test: functional, cell-based. On the technique in general: GTPγS is a poorly hydrolysed GTP analogue; its binding reports G protein activation.
T1 sequence (P41145 whole entry): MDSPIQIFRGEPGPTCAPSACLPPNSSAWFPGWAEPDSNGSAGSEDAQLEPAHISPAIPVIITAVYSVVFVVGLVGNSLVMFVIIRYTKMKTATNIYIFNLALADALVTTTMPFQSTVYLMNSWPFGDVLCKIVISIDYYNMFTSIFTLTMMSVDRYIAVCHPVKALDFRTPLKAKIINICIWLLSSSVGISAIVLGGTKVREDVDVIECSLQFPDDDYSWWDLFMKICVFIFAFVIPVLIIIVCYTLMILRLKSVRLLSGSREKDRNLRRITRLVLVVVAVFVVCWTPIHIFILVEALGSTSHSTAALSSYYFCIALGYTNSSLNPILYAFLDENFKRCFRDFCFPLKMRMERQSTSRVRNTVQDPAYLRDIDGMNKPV

For test [3], the target named is T2, Mu-type opioid receptor (Homo sapiens, UniProt P35372). In words: Agonist activity at human recombinant mu opioid receptor expressed in CHO cells by [35S]GTP-gamma-S binding assay relative to DAMGO. Format: functional, cell-based.
T2 sequence (P35372 whole entry): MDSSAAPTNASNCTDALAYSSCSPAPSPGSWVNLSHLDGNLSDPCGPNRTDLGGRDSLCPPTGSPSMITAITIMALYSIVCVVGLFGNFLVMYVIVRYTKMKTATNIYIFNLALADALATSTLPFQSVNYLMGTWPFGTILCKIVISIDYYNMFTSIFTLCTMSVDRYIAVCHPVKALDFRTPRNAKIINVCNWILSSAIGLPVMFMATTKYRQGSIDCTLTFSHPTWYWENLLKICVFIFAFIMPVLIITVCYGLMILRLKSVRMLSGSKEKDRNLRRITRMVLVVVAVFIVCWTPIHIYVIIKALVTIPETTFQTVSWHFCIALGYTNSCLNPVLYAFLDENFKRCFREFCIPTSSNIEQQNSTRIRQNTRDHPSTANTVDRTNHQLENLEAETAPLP
Test [4] has as its target T1, Kappa-type opioid receptor. Nature of the test: Agonist activity at human recombinant kappa opioid receptor expressed in CHO cells by [35S]GTP-gamma-S binding assay. Format: functional, cell-based.
In test [5] the target is T1, Kappa-type opioid receptor. In words: Displacement of [125I]IOXY from human recombinant kappa opioid receptor expressed in CHO cells. Type of test: cell-based. On the technique in general: In a radioligand displacement assay an active substance lowers the binding of a labelled ligand.
For test [6], the species on record is Homo sapiens. Nature of the test: Selectivity for human recombinant kappa opioid receptor over human recombinant mu opioid receptor.
Test [7] has as its target T2, Mu-type opioid receptor. Nature of the test: Displacement of [125I]IOXY from human recombinant mu opioid receptor expressed in CHO cells. Type of test: cell-based.
Test [8] concerns the target Delta-type opioid receptor (Homo sapiens, UniProt P41143). In words: Displacement of [125I]IOXY from human recombinant delta opioid receptor expressed in CHO cells. Type of test: cell-based.
In test [9] the target is T2, Mu-type opioid receptor. Nature of the test: Agonist activity at human recombinant mu opioid receptor expressed in CHO cells by [35S]GTP-gamma-S binding assay. Format: functional, cell-based.
For test [10], the target named is T2, Mu-type opioid receptor. In words: Agonist activity at human mu opioid receptor expressed in CHO cells assessed as increase in ERK phosphorylation after 10 mins. Type of test: functional, cell-based. The method, boiled down: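 CHO cells stably expressing human MOR1 (~800 fmol/mg membrane protein), serum-starved 30 min at 37°C, then treated 10 min, with naloxone present where indicated. Lysates were run on SDS-PAGE and immunoblotted for total ERK1/2, then stripped and reprobed for phospho-ERK (Tyr204), with HRP chemiluminescence detection. Densitometry; at least three experiments in triplicate.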

For test [11], the target named is T2, Mu-type opioid receptor. In words: Agonist activity at mu opioid receptor expressed in HEK293 cells assessed as induction of beta-arrestin-2-GFP plasma membrane translocation at 10 uM after 10 mins. Format: functional, cell-based. An outline of the steps: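 HEK-293 cells stably expressing MOR (~1000 fmol/mg membrane protein), or transiently expressing MOR1, were transiently transfected with βarr2-GFP (2 μg), with or without GRK2 (1.5 μg). After 24–36 h at 37°C and 30 min serum starvation, basal images were taken. Drug was then applied at 10 μM for 10 min, with confocal imaging each minute; cells shown at 5 min. At least 3 independent experiments.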

Each structure is given as a SMILES string. The source made the active and inactive calls. The rule behind the calls is not given here.

Chain of Delta-type opioid receptor (P41143 whole entry): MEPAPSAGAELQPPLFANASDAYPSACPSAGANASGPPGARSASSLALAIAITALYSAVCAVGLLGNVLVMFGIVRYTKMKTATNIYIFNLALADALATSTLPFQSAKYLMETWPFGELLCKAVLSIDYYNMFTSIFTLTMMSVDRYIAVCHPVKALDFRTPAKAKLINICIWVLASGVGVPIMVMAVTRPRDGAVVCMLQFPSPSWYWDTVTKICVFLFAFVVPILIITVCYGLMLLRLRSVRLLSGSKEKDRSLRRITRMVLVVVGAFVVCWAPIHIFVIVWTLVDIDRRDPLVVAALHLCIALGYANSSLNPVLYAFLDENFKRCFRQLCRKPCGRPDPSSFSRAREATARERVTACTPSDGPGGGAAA

What is called Emax is the maximal effect, on the per cent scale that the assay sets. The EC50 is the concentration needed to bring the measured effect to its halfway point. In general, Ki refers to the equilibrium dissociation constant of an inhibitor or competing ligand from its target. `COC(=O)[C@@H]1C[C@H](OC(=O)c2cc3ccccc3o2)C(=O)[C@H]2[C@@]1(C)CC[C@H]1C(=O)O[C@H](c3ccoc3)C[C@]21C`: the results for the Ratio Ki in test [1] and in test [6] were 8 and 0.14, respectively. Further, the values for the Emax in test [2] and in test [3] were 109% and 104%, respectively. Besides, the EC50 in test [4] came to 1120 nM; in test [9], 1680 nM. Also, the Ki was 70 nM in test [5], 10 nM in [7] and 580 nM in test [8].

As for `COC(=O)[C@@H]1C[C@H](NS(=O)(=O)c2ccccc2)C(=O)[C@H]2[C@@]1(C)CC[C@H]1C(=O)O[C@H](c3ccoc3)C[C@]21C`, the Ratio Ki in test [1] and in test [6] was more than 7 each time. Further, the values for the Ki in [5], in test [7] and in test [8] were 1400 nM, more than 10000 nM and more than 10000 nM, respectively.

As to `COC(=O)[C@@H]1C[C@H](NS(C)(=O)=O)C(=O)[C@H]2[C@@]1(C)CC[C@H]1C(=O)O[C@H](c3ccoc3)C[C@]21C`, the Ratio Ki in test [1] and in [6] was more than 38 each time. Further, the results for the Ki in test [5], in test [7] and in test [8] were 260 nM, more than 10000 nM and more than 10000 nM, respectively.

`COC(=O)[C@@H]1C[C@H](OC(=O)c2ccccc2Br)C(=O)[C@H]2[C@@]1(C)CC[C@H]1C(=O)O[C@H](c3ccoc3)C[C@]21C`: the Ratio Ki is more than 100 in test [1] and 1.2 in test [6].

On to `COC(=O)[C@@H]1C[C@H](O)C(=O)[C@H]2[C@@]1(C)CC[C@H]1C(=O)O[C@H](c3ccoc3)C[C@]21C` [SALVINORIN B], for which the Ki in test [7] and in [8] was more than 10000 nM in each case.

In the case of `COC(=O)[C@@H]1C[C@H](OC(=O)c2ccc(OC)cc2)C(=O)[C@H]2[C@@]1(C)CC[C@H]1C(=O)O[C@H](c3ccoc3)C[C@]21C`, the Ratio Ki was found to be 3 in test [1] and 0.12 in [6]. For the same compound, the Emax in test [2] was found to be 106%; in [3], 94%. For the same compound, the figures for the EC50 in [4] and in [9] were 2610 nM and 830 nM, respectively. Also, the Activity entry in [10] was “Dose-dependent effect”. Further, the Ki in [5] was 540 nM; in test [7] it was 70 nM; in test [8], 1860 nM.

With `COC(=O)[C@@H]1C[C@H](OC(=O)c2ccccc2)C(=O)[C@H]2[C@@]1(C)CC[C@H]1C(=O)O[C@H](c3ccoc3)C[C@]21C`, the Ratio Ki was 12 in [1] and 0.13 in test [6].

Take `COC(=O)[C@@H]1C[C@H](OC(=O)c2ccsc2)C(=O)[C@H]2[C@@]1(C)CC[C@H]1C(=O)O[C@H](c3ccoc3)C[C@]21C`: the Ratio Ki in [1] worked out at 9; in test [6] it was 0.16. Besides, the values for the maximal effect (Emax) in [2] and in [3] were 95% and 108%, respectively. Also, the EC50 stood at 840 nM in test [4] and 690 nM in test [9]. Moreover, the results for the Ki in test [5], in test [7] and in test [8] were 80 nM, 10 nM and 690 nM, respectively.

Consider `COC(=O)[C@@H]1C[C@H](OC(=O)c2ccc([N+](=O)[O-])cc2)C(=O)[C@H]2[C@@]1(C)CC[C@H]1C(=O)O[C@H](c3ccoc3)C[C@]21C`, for which the Ratio Ki in test [1] was 0.45; in [6], 13. In [3], the Emax worked out at 46%. Moreover, the Activity entry in test [10] was “Dose-dependent effect”. Moreover, the results for the Ki in test [5], in test [7] and in test [8] were 570 nM, 260 nM and more than 10000 nM, respectively. Besides, the EC50 in [9] stood at 1370 nM.

As to `COC(=O)[C@@H]1C[C@H](OC(=O)c2cccc3ccccc23)C(=O)[C@H]2[C@@]1(C)CC[C@H]1C(=O)O[C@H](c3ccoc3)C[C@]21C`, the Ratio Ki in test [1] and in [6] was more than 24 throughout. Also, the values for the Ki in test [5], in [7] and in test [8] were 410 nM, more than 10000 nM and more than 10000 nM, respectively.

Consider `COC(=O)[C@@H]1C[C@H](OC(=O)c2ccc3ccccc3c2)C(=O)[C@H]2[C@@]1(C)CC[C@H]1C(=O)O[C@H](c3ccoc3)C[C@]21C`, for which the Ratio Ki was more than 2 in test [1] and 0.03 in [6]. Moreover, the Ki in test [5] is 5490 nM; in [7], 180 nM; in test [8], more than 10000 nM.

Turning to `COC(=O)[C@@H]1C[C@H](NC(C)=O)C(=O)[C@H]2[C@@]1(C)CC[C@H]1C(=O)O[C@H](c3ccoc3)C[C@]21C`, the Ratio Ki in [1] is more than 330; in [6], 13. The Emax in test [2] worked out at 108%. Also, the EC50 in [4] is 120 nM. Further, the values for the Ki in test [5], in [7] and in [8] were 30 nM, 4180 nM and more than 10000 nM, respectively.

As to `COC(=O)[C@@H]1C[C@H](OC(=O)c2cccc([N+](=O)[O-])c2)C(=O)[C@H]2[C@@]1(C)CC[C@H]1C(=O)O[C@H](c3ccoc3)C[C@]21C`, the Ratio Ki in test [1] and in test [6] was more than 12 in each case. Further, the Ki in test [5] was 800 nM; in [7], more than 10000 nM; in test [8], more than 10000 nM.

Consider `COC(=O)[C@@H]1C[C@H](OC(=O)c2ccccc2[N+](=O)[O-])C(=O)[C@H]2[C@@]1(C)CC[C@H]1C(=O)O[C@H](c3ccoc3)C[C@]21C`, for which the Ratio Ki in test [1] is more than 11; in test [6], 8. Further, the Ki in test [5] is 900 nM; in [7] it was 7550 nM; in test [8] it was more than 10000 nM.

With `COC(=O)[C@@H]1C[C@H](SC(=O)c2ccccc2)C(=O)[C@H]2[C@@]1(C)CC[C@H]1C(=O)O[C@H](c3ccoc3)C[C@]21C`, the Ratio Ki in [1] came to 1.4; in test [6] it was 0.21. The Ki was determined as 1410 nM in test [5], 290 nM in test [7] and 1930 nM in test [8].

Consider `COC(=O)[C@@H]1C[C@H](OC(=O)c2ccccc2OC)C(=O)[C@H]2[C@@]1(C)CC[C@H]1C(=O)O[C@H](c3ccoc3)C[C@]21C`, for which the Ratio Ki in [1] was more than 43; in [6] it was 7. Further, the values for the Ki in [5], in test [7] and in [8] were 230 nM, 1640 nM and more than 10000 nM, respectively.

In the case of `COC(=O)[C@@H]1C[C@H](NC(=O)c2ccccc2)C(=O)[C@H]2[C@@]1(C)CC[C@H]1C(=O)O[C@H](c3ccoc3)C[C@]21C`, the Ratio Ki in test [1] came to 0.11; in [6], 0.0004. Also, the Emax in test [3] is 134%. Moreover, the Activity entry in test [10] is “Dose-dependent effect”. Moreover, the results for the Ki in test [5], in test [7] and in test [8] were 7430 nM, 3.1 nM and 810 nM, respectively. Further, the result in [11] was Active. Besides, the concentration giving a half-maximal response (EC50) in test [9] was 360 nM.

As for `COC(=O)[C@@H]1C[C@H](OC(=O)c2cccc(OC)c2)C(=O)[C@H]2[C@@]1(C)CC[C@H]1C(=O)O[C@H](c3ccoc3)C[C@]21C`, the Ratio Ki was 2 in test [1] and 0.05 in test [6]. Moreover, the Emax worked out at 97% in test [2] and 72% in [3]. Moreover, the values for the EC50 in [4] and in test [9] were 3590 nM and 1670 nM, respectively. In addition, the Ki in test [5] is 550 nM; in test [7] it was 30 nM; in test [8], 1140 nM.

Consider `COC(=O)[C@@H]1C[C@H](OC(=O)c2ccc(Br)cc2)C(=O)[C@H]2[C@@]1(C)CC[C@H]1C(=O)O[C@H](c3ccoc3)C[C@]21C`, for which the Ratio Ki in test [1] was 2; in [6], 0.01. Further, the maximal effect (Emax) in test [3] was determined as 108%. For the same compound, the Activity entry in test [10] is “Dose-dependent effect”. The EC50 in test [9] was 4890 nM.

For the compound `COC(=O)[C@@H]1C[C@H](OC(=O)C2CCCCC2)C(=O)[C@H]2[C@@]1(C)CC[C@H]1C(=O)O[C@H](c3ccoc3)C[C@]21C`, the values for the Ratio Ki in test [1] and in [6] were more than 5 and 0.5, respectively. The results for the inhibitory constant (Ki) in test [5], in test [7] and in test [8] were 2010 nM, 1030 nM and more than 10000 nM, respectively.

Consider `COC(=O)[C@@H]1C[C@H](OC(=O)c2cccc(Br)c2)C(=O)[C@H]2[C@@]1(C)CC[C@H]1C(=O)O[C@H](c3ccoc3)C[C@]21C`, for which the Ratio Ki in test [1] was more than 100; in test [6] it was 1.6.

Regarding `COC(=O)[C@@H]1C[C@H](OC(=O)c2cccs2)C(=O)[C@H]2[C@@]1(C)CC[C@H]1C(=O)O[C@H](c3ccoc3)C[C@]21C`, the Ratio Ki in [1] worked out at 5; in [6], 0.04. Further, in test [3], the Emax came out at 95%. For the same compound, the EC50 in [9] worked out at 1150 nM.

Values taken from ChEMBL document CHEMBL1144846, “Herkinorin analogues with differential beta-arrestin-2 interactions” (J Med Chem, 2008).
